Assay results collected from several papers.
Compare with care: the assays were run in different laboratories.
KRAS G12D: GTPase KRas (KRAS, Homo sapiens, UniProt P01116, G12D)
CDK4: Cyclin-dependent kinase 4 (CDK4, Homo sapiens, UniProt P11802)
Flap endonuclease 1: Flap endonuclease 1 (Homo sapiens, UniProt P39748)
Chymotrypsinogen A: Chymotrypsinogen A (Bos taurus, UniProt P00766)
CHRM2: Muscarinic acetylcholine receptor M2 (CHRM2, Homo sapiens, UniProt P08172)

Structure (SMILES) | target | test | setting | IC50 [nM]
CCCCC[C@@H]1NC(=O)[C@@H]2C[C@@H](OCC(=O)O)CN2C(=O)[C@H](CC(=O)O)NC(=O)[C@H](Cc2ccc(O)cc2)NC(=O)[C@H](CO)NC(=O)[C@H]([C@@H](C)CC)NC(=O)[C@H](Cc2ccc(-c3ccccc3)cc2)NC(=O)[C@H](CC(C)C)NC(=O)[C@@H]2CCCN2C(=O)[C@@H](NC(=O)[C@H](CCCNC(=N)N)NC(=O)[C@H](CCCNC(=N)N)NC(C)=O)CSSC[C@@H](C(=O)N[C@@H](CCCNC(=N)N)C(=O)N[C@@H](CCCNC(=N)N)C(N)=O)NC1=O | KRAS G12D | enzyme activity, inhibitor, TR-FRET | – | 23
CCOC(=O)[C@H]1Cc2c(cc([N+](=O)[O-])cc2[N+](=O)[O-])[C@@H](O)[C@@]12C(=O)Nc1cccc(Br)c12 | CDK4 | cell-free assay, inhibitor, TR-FRET | – | 2900
CC(C)C[C@H](NC(=O)[C@H](Cc1ccccc1)NC(=O)[C@H](Cc1ccc(O)cc1)NC(=O)CNC(=O)[C@H](CCCCN)NC(=O)[C@H](CO)NC(=O)[C@H](CCC(N)=O)NC(=O)CNC(=O)[C@@H](NC(=O)[C@H](CO)NC(=O)[C@@H]1CCCN1C(=O)[C@H](CO)NC(=O)[C@H](CCC(N)=O)NC(=O)[C@H](Cc1ccc(O)cc1)NC(=O)[C@H](CCC(=O)O)NC(=O)[C@H](C)NC(=O)[C@H](CCCCN)NC(=O)[C@@H](N)Cc1ccccc1)C(C)C)C(=O)N[C@@H](Cc1ccccc1)C(=O)N[C@@H](CCCNC(=N)N)C(=O)N1CCC[C@H]1C(=O)N[C@@H](CCCNC(=N)N)C(=O)N[C@@H](CC(N)=O)C(N)=O | Neuromedin-U receptor 1 (Mus musculus, UniProt O55040) | ligand displacement, radioligand | cell membranes | 0.03
CC[C@H](C)[C@@H]1NC(=O)[C@H](Cc2ccc(-c3ccccc3)cc2)NC(=O)[C@H](CC(C)C)NC(=O)[C@@H]2CCCN2C(=O)[C@@H](NC(=O)[C@H](CCCNC(=N)N)NC(=O)[C@H](CCCNC(=N)N)NC(C)=O)CSSC[C@@H](C(=O)N[C@@H](CCCNC(=N)N)C(=O)N[C@@H](CCCNC(=N)N)C(N)=O)NC(=O)[C@H](C(C)C)NC(=O)[C@@H]2CC[C@H](c3ccccc3)N2C(=O)[C@H](CC(=O)O)NC(=O)[C@H](Cc2ccc(O)cc2)NC(=O)[C@H](CO)NC1=O | KRAS G12D | enzyme activity, inhibitor, TR-FRET | – | 94
CCOC(=O)[C@H]1Cc2c(cc([N+](=O)[O-])cc2[N+](=O)[O-])[C@@H](O)[C@@]12C(=O)Nc1cc(Cl)ccc12 | CDK4 | cell-free assay, inhibitor, TR-FRET | – | 940
CC(C)C[C@H](NC(=O)[C@H](Cc1ccccc1)NC(=O)c1cnccn1)B(O)O | GZMA (Homo sapiens, UniProt P12544) | enzyme activity, inhibitor | – | 11900
O=C(O)c1cc[c]([Sb](=[O])([OH])[OH])cc1[N+](=O)[O-] | Flap endonuclease 1 | enzyme activity, inhibitor, fluorescence | with preincubation | 1200
O=c1oc(-c2cccc([N+](=O)[O-])c2)ns1 | Chymotrypsinogen A | enzyme activity, inhibitor | – | 3140
O=C(Nc1cc[c]([Sb](=[O])([OH])[OH])cc1)c1ccccc1 | Flap endonuclease 1 | enzyme activity, inhibitor, fluorescence | with preincubation | 18000
CCOC(=O)[C@H]1Cc2c(cc([N+](=O)[O-])cc2[N+](=O)[O-])[C@@H](O)[C@@]12C(=O)Nc1ccc(Cl)cc12 | CDK4 | cell-free assay, inhibitor, TR-FRET | – | 780
CN1CCC(=C2c3ccccc3CCc3cccnc32)CC1 | CHRM2 | calcium signal, antagonist | – | 80
Cc1cc(SCc2sc(-c3ccc(C(F)(F)F)c(F)c3)nc2C)ccc1OCC(=O)O | Thyroid hormone receptor alpha (THRA, Homo sapiens, UniProt P10827) | reporter gene, antagonist, luciferase | – | 31400
CCOC(=O)[C@H]1Cc2c(cc([N+](=O)[O-])cc2[N+](=O)[O-])[C@H](O)[C@]12C(=O)Nc1ccc(Br)cc12 | CDK4 | cell-free assay, inhibitor, TR-FRET | – | 10600
CCOC(=O)CCCc1cc[c]([Sb](=[O])([OH])[OH])cc1 | Flap endonuclease 1 | enzyme activity, inhibitor, fluorescence | with preincubation | 1700
COc1cccc(-c2nsc(=O)o2)c1 | Chymotrypsinogen A | enzyme activity, inhibitor | – | 2190
C[N+](C)(C)CC#CCOC(=O)Nc1cccc(Cl)c1 | CHRM2 | ligand displacement, radioligand | – | 330000
CCOC(=O)[C@H]1Cc2c(cc([N+](=O)[O-])cc2[N+](=O)[O-])[C@@H](O)[C@@]12C(=O)Nc1ccc([N+](=O)[O-])cc12 | CDK4 | cell-free assay, inhibitor, TR-FRET | – | 3310
COc1ncccc1-c1cnn2ccc(N3CCN(C(=O)OC(C)C)CC3)nc12 | Cyclin-G-associated kinase (GAK, Homo sapiens, UniProt O14976) | enzyme activity, inhibitor, radiometric | – | 320
CCOC(=O)[C@H]1Cc2c(cc([N+](=O)[O-])cc2[N+](=O)[O-])[C@@H](O)[C@@]12C(=O)Nc1ccc(C)cc12 | CDK4 | cell-free assay, inhibitor, TR-FRET | – | 910
[O]=[Sb]([OH])([OH])[c]1ccccc1 | Flap endonuclease 1 | enzyme activity, inhibitor | with preincubation | 130000
COc1cc(C(=O)N2CC[C@@H](O)[C@@H](N)C2)cc2nc(-c3cc4ccccc4n3CC3CC3)n(C)c12 | CHRM2 | calcium signal, antagonist, fluorescence | – | > 15800
CC[C@H](C)[C@@H]1NC(=O)[C@H](Cc2ccc(-c3ccccc3)cc2)NC(=O)[C@H](CC2CCCCC2)NC(=O)[C@@H]2[C@@H](c3ccccc3)CCN2C(=O)[C@@H](NC(=O)[C@H](CCCNC(=N)N)NC(=O)[C@H](CCCNC(=N)N)NC(C)=O)CSSC[C@@H](C(=O)N[C@@H](CCCNC(=N)N)C(=O)N[C@@H](CCCNC(=N)N)C(N)=O)NC(=O)[C@H](C(C)C)NC(=O)[C@@H]2CCCN2C(=O)[C@H](CC(=O)O)NC(=O)[C@H](Cc2ccc(O)cc2)NC(=O)[C@H](CO)NC1=O | KRAS G12D | enzyme activity, inhibitor, TR-FRET | – | 20
c1ccc(-c2c[nH]c3ncnc(N4CCOCC4)c23)cc1 | Serine/threonine-protein kinase 3 (STK3, Homo sapiens, UniProt Q13188) | enzyme activity, inhibitor, ADP detection | – | 127
